# Published values of several laboratories.
# Each line is one published result; the experiments were not run side by side.
# Cell line: LNCaP
# Observed: cell growth or viability
Compound,test,conditions,quantity,result
COc1cc(C(=O)c2csc(-c3ccccc3)n2)cc(OC)c1OC,SRB,96 h,IC50,0.028 µM
FC(F)(F)c1ccc(C(c2c[nH]c3ccccc23)c2c[nH]c3ccccc23)cc1,MTT,"20 µM, 48 h",inhibition,97%
C[C@]12CC[C@H](O)CC1=CC[C@@H]1[C@@H]2CC[C@]2(C)C(c3cccnc3)=CC[C@@H]12,MTT,,GI50,11.2 µM
CC(=O)O[C@@]12CO[C@@H]1C[C@H](O)[C@@]1(C)C(=O)[C@H](O)C3=C(C)[C@@H](OC(=O)[C@H](O)[C@@H](NC(=O)OC(C)(C)C)c4ccccc4)C[C@@](O)([C@@H](OC(=O)c4ccccc4)[C@H]21)C3(C)C,trypan blue,,IC50,0.001 µM
COC1=CC(=O)N(C(=O)[C@@H](CCC(Cl)(Cl)Cl)NC(=O)C(C)(C)C)[C@@H]1CCC(Cl)Cl,resazurin,96 h,IC50,6.9 µM
COc1ccc2c(N(C)c3ccc(/C(C)=N/OCCN)cc3)c3c(Cl)coc3nc2c1,trypan blue,72 h,IC50,0.235 µM
Cn1cc(C(c2ccc(C(=O)O)cc2)c2cn(C)c3ccccc23)c2ccccc21,MTT,48 h,IC50,36 µM
C[C@]12CC[C@H](O)CC1=CC[C@@H]1[C@@H]2CC[C@]2(C)C(n3cnc4ccccc43)=CC[C@@H]12,XTT,7 days,IC50,2.6 µM
O=C(CCCCCCC(=O)Nc1ccccc1)NO,MTT,72 h,GI50,5.2 µM
CNC(=O)c1ccc(N2C(=S)N(c3ccc(C#N)c(C(F)(F)F)c3)C(=O)C2(C)C)cc1F,MTT,,GI50,13.7 µM
O=C(CCCCCCC(=O)Nc1ccc(CCF)cc1)NO,MTT,72 h,GI50,4.8 µM
O=C(O)/C=C/c1cccc(C(c2c[nH]c3ccccc23)c2c[nH]c3ccccc23)c1,MTT,48 h,IC50,43 µM
CC(C)C[C@H](NC(=O)[C@H](Cc1ccccc1)NC(=O)c1cnccn1)B(O)O,ATP luminescence,,IC50,0.019 µM
CC(O)(CS(=O)(=O)c1ccc(F)cc1)C(=O)Nc1ccc(C#N)c(C(F)(F)F)c1 (stereo not shown),XTT,7 days,IC50,4.6 µM
COc1cc(Nc2nccc(-c3cnn4nc(OC)ccc34)n2)cc(C(F)(F)F)c1,ATP luminescence,,IC50,0.47 µM
O=C(O)C(c1c[nH]c2ccccc12)c1c[nH]c2ccccc12,MTT,"100 µM, 48 h",inhibition,34%
